Results published in ChEMBL document CHEMBL1165851, “Synthesis and inhibitory evaluation of cyclohexen-2-yl- and cyclohexyl-substituted phenols and quinones to endothelial cell and cancer cells” (Eur J Med Chem, 2010).

How the values were obtained:
Bel-7402 = experiment: Antiproliferative activity human Bel7402 cells after 96 hrs by MTT assay
HUVEC = experiment: Antiproliferative activity HUVEC after 96 hrs by MTT assay
MCF7 = experiment: Antiproliferative activity human MCF7 cells after 96 hrs by MTT assay
A549 = experiment: Antiproliferative activity human A549 cells after 96 hrs by MTT assay
[1] = Antiproliferative activity human CCC-HPF1 cells after 20 hrs by MTT assay; assay type: cell-based; conditions: ccc-hpf1, 96 h, in the assay text read “96 hrs” for “20 hrs”
Outline: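 HUVECs isolated from fresh umbilical cords and used at passages 3–8, grown in EGM-2. A549 and Bel-7402 in RPMI 1640; MCF-7 and ccc-HPF-1 in DMEM; all at 37 °C, 5% CO2. Seeded 1000 (HUVEC, Bel-7402), 1500 (MCF-7, ccc-HPF-1) or 2000 (A549) cells/well and left 20 h. Compound then added from PBS dilutions (final DMSO 0.1%), triplicate, 96 h. Readout MTT viability; IC50/CC50 from viability versus concentration.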

[2] = Homo sapiens, Bel-7402, 96 h, read-out: IC50
[3] = Homo sapiens, HUVEC, 96 h, read-out: IC50
[4] = Homo sapiens, MCF7, 96 h, read-out: IC50
[5] = Homo sapiens, A549, 96 h, read-out: IC50

Structure (SMILES) | IC50 (Bel-7402; [2]) [µM] | IC50 (HUVEC; [3]) [µM] | IC50 (MCF7; [4]) [µM] | IC50 (A549; [5]) [µM] | IC50 (Bel-7402; bel-7402) | CC50 [1] | IC50 (HUVEC; huvec) | IC50 (MCF7; mcf7) | IC50 (A549; a549)
Cc1ccc(C2C=CCCC2)c(O)c1O (stereo not given) | 30 | 27.1 | 32.4 | 35.6 |  |  |  |  | 
CC1=CC(=O)C(C2C=CCCC2)=CC1=O (stereo not given) | ≥ 50 | 9.1 | ≥ 50 | 30.9 |  |  |  |  | 
CC(C)(C)c1cc(O)c(C2CCCCC2)cc1O | 30.3 | 7.4 | ≥ 50 | 36.3 |  |  |  |  | 
Oc1cccc2c1C1CCCCC1O2 (stereo not given) |  |  |  |  | Not Active | Not Active | Not Active | Not Active | Not Active
Cc1c(O)ccc(C2C=CCCC2)c1O (stereo not given) |  |  |  |  | Not Active | Not Active | Not Active | Not Active | Not Active
O=C1C=C(C2C=CCCC2)C(=O)c2ccccc21 (stereo not given) | 31.2 | 26.7 | 40.2 | 31.8 |  |  |  |  | 
Oc1ccccc1C1C=CCCC1 (stereo not given) | ≥ 50 | 31.5 | ≥ 50 | ≥ 50 |  |  |  |  | 
Oc1c(C2C=CCCC2)ccc(C2C=CCCC2)c1O (stereo not given) | ≥ 50 | 28.8 | ≥ 50 | ≥ 50 |  |  |  |  | 
Cc1cc(O)c(O)c(C2C=CCCC2)c1 (stereo not given) | 26.9 | 15.3 | ≥ 50 | 34.4 |  |  |  |  | 
Cc1cc(O)c(O)cc1C1C=CCCC1 (stereo not given) | 8.5 | 4.7 | 26.4 | 9.5 |  |  |  |  | 
Cc1c(O)c(C2C=CCCC2)cc(C2C=CCCC2)c1O (stereo not given) | ≥ 50 | 33 | ≥ 50 | ≥ 50 |  |  |  |  | 
Oc1cc(C2C=CCCC2)c(O)cc1C1C=CCCC1 (stereo not given) | ≥ 50 | 2 | ≥ 50 | ≥ 50 |  |  |  |  | 
Oc1c(C2C=CCCC2)ccc2ccccc12 (stereo not given) | ≥ 50 | 22 | ≥ 50 | ≥ 50 |  |  |  |  | 
Cc1cc(O)c(O)cc1C1CCCCC1 | 22.7 | 8.3 | 31.1 | 27.7 |  |  |  |  | 
O=C1C=C(C2C=CCCC2)C(=O)C=C1C1C=CCCC1 (stereo not given) | ≥ 50 | 6.2 | ≥ 50 | ≥ 50 |  |  |  |  | 
CC(C)(C)c1cc(O)c(C2C=CCCC2)cc1O (stereo not given) | ≥ 50 | 1.4 | ≥ 50 | ≥ 50 |  |  |  |  | 
CC(C)(C)C1=CC(=O)C(C2C=CCCC2)=CC1=O (stereo not given) | ≥ 50 | 6.8 | ≥ 50 | ≥ 50 |  |  |  |  | 
CC(C)(C)c1cc2c(cc1O)C1CCCCC1O2 (stereo not given) | ≥ 50 | 22.4 | ≥ 50 | ≥ 50 |  |  |  |  | 
CC(C)(C)c1cc(O)cc(C2C=CCCC2)c1O (stereo not given) | ≥ 50 | 11.6 | ≥ 50 | ≥ 50 |  |  |  |  | 
Oc1cc(C2CCCCC2)c(O)cc1C1CCCCC1 | ≥ 50 | 8.2 | ≥ 50 | ≥ 50 |  |  |  |  | 
O=C1C=C(C2CCCCC2)C(=O)C=C1C1CCCCC1 | 31.3 | 7.8 | ≥ 50 | 31.9 |  |  |  |  | 
CC(C)(C)C1=CC(=O)C(C2CCCCC2)=CC1=O | ≥ 50 | 6 | ≥ 50 | ≥ 50 |  |  |  |  | 
Cc1cc(O)c2c(c1)OC1CCCCC21 (stereo not given) |  |  |  |  | Not Active | Not Active | Not Active | Not Active | Not Active
CC(C)(C)c1cc(O)c(O)c(C2C=CCCC2)c1 (stereo not given) | ≥ 50 | 10 | ≥ 50 | ≥ 50 |  |  |  |  | 
Cc1cc(O)c(C2C=CCCC2)c(O)c1 (stereo not given) |  |  |  |  | Not Active | Not Active | Not Active | Not Active | Not Active
CO[C@@H]1[C@H](OC(=O)NC(=O)CCl)CCC2(CO2)[C@H]1[C@@]1(C)O[C@@H]1CC=C(C)C (single isomer, unassigned) [O-CHLOROACETYLCARBAMOYLFUMAGILLOL] | ≥ 50 | 0.0089 | ≥ 50 | 50 |  |  |  |  | 
COc1cccc2c1C(=O)c1c(O)c3c(c(O)c1C2=O)C[C@@](O)(C(=O)CO)C[C@@H]3O[C@H]1C[C@H](N)[C@H](O)[C@H](C)O1 [DOXORUBICIN] | 0.58 |  |  |  |  |  |  |  | 
CC(=O)O[C@H]1C(=O)[C@@]2(C)[C@H]([C@H](OC(=O)c3ccccc3)[C@]3(O)C[C@H](OC(=O)[C@H](O)[C@@H](NC(=O)c4ccccc4)c4ccccc4)C(C)=C1C3(C)C)[C@]1(OC(C)=O)CO[C@@H]1C[C@@H]2O [PACLITAXEL] |  |  |  | 0.0049 |  |  |  |  | 
